Assay results reported in PubChem BioAssay.
Activity calls are given as the source filed them.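 The calls were made as follows, unless noted: active = visually confirmed hit in the image check and inhibition above 20%; inconclusive = visually confirmed hit but inhibition not above 20%; inactive = no visual hit in the image check.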

Key:
[1] = inhibitors of TNFa-induced NFkB p65 translocation, primary screen, imaging, HUVEC, MLSMR starter and 10KST1 sets (AID 438;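 active = inhibition above 20% together with a positive visual image hit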;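 also: compound added about 3h40 before a 20 min TNFalpha stimulation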;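 as to inhibition: signal is the nuclear over cytoplasmic p65 intensity ratio per well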); conditions: HUVEC TNFa-induced p65 nuclear translocation; cell count: measured here: nuclei count (cytotoxicity indicator), at 2.08 µM; inhibition: at 2 µM, stronger effect = higher value, 0% TNFa-plus-vehicle, 100% no-TNFa wells
[2] = inhibitors of E-selectin induction by TNFa, primary screen, imaging, HUVEC, immunofluorescence, MLSMR starter and 10KST1 sets (AID 487); conditions: HUVEC TNFalpha-induced E-selectin immunofluorescence imaging, at 2 µM; inhibition: stronger effect = higher value; nuclei count: measured here: cell number, toxicity;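 as to inhibition: signal is fraction of cell area covered by stained E-selectin grains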;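 as to nuclei count: 100% = median nuclei count of all wells on the same plate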
[3] = DUSP6 inhibitors restoring Erk phosphorylation by chemical complementation, primary imaging in DUSP6-transfected HeLa (AID 609;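 active = compounds giving at least 50% inhibition in the cell-based MKP-3 phosphatase rescue imaging test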;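 as to inhibition: phospho-Erk level distribution per well compared with pooled transfected vehicle control wells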); conditions: HeLa MKP-3 transfected, phospho-Erk imaging KS statistic, at 10 µM, cells stimulated with TPA for 15 min
[4] = target: Dual specificity protein phosphatase 6 (Homo sapiens) (UniProt Q16828); test: as above; conditions: HeLa MKP-3 transfected, phospho-Erk imaging KS statistic; at 10 µM; stronger effect = higher value; cells stimulated with TPA for 15 min
[5] = target: Voltage-gated potassium channel subunit beta-2 (Rattus norvegicus) (UniProt P62483); test: KvBeta enzyme negative modulators, primary screen, biochemical, NADPH fluorescence (AID 622;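 active = fluorescence slope higher than the sample average by over 3 SD, cut at about -0.22 in these data, passing the limit was not always enough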;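 also: slope of raw intensity against log time taken from 70 to 1610 s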); conditions: recombinant KvBeta, 4-cyanobenzaldehyde reduction, at 10 µM, stronger effect = higher value
[6] = target: Voltage-gated potassium channel subunit beta-2 (Rattus norvegicus) (UniProt P62483); test: KvBeta positive modulators, primary screen, biochemical, NADPH fluorescence (AID 623;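 active = NADPH fluorescence slope more negative than the mean of all samples by about 3 SD, 99.7% confidence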;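 also: fluorescence intensity change per second fitted from 20 to 320 s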); conditions: Recombinant KvBeta, NADPH fluorescence decrease slope, 10 min; at 10 µM; stronger effect = lower value
[7] = target: Alpha-2C adrenergic receptor (Homo sapiens) (UniProt P18825); test: modulators of alpha2C/GIRK thallium flux, primary screen, cell-based, HEK293 alpha2C/GIRK1/2 (AID 624;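 active = fluorescence slope after compound addition differing from the mean of all screened samples at 99.7% confidence, in either direction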;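 also: slope of fluorescence ratio to pre-addition baseline per second over 15 to 24 s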); conditions: thallium flux BTC fluorescence, at 10 µM, actives lie on both sides
[8] = inhibitors of larval lipid processing in zebrafish, primary screen, whole organism, PED6 fluorescence, gall bladder and intestine (AID 686;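 active = a full or partial loss of lipid-probe fluorescence in the fish gall bladder, intestine or both, judged by eye; inactive = no fluorescence loss, or compound toxic to the fish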;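 also: larvae 5 to 7 days old with five fish per well; signal comes from phospholipase A2 cleavage of quenched PED6 carried via bile; overnight exposure to compound and PED6 before scoring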); conditions: Zebrafish larvae PED6 lipid processing, fluorescence scoring; screened at 20 µM (by protocol)
Summary of the method: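 Also added: quenched phospholipase substrate PED6, 100 nM final, ingested by larvae; System: zebrafish larvae, 5-7 d; Quantity: 5 larvae per well; Compound: 20 µM single dose; Schedule: overnight compound and PED6 incubation; Read-out: visual per-well fluorescence inhibition score; Measured by: By-eye fluorescence microscopy; Medium: E3.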

[9] = inhibitors of Chlamydomonas gravitaxis, primary screen, whole organism, Chlamydomonas reinhardtii, WT vs cilia-less mutant, absorbance, 96-well (AID 463189;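 active = inhibition at or above 50% relative to wild type and mutant plate controls; inactive = inhibition below 50%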;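 also: 0% = wild type cc124 cells in DMSO and 100% = ciliumless bld1 mutant cells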); conditions: OD600 absorbance, 2 days, at 10 µM, stronger effect = higher value
[10] = measured here: cell density z-score
[11] = measured here: nuclear c-Myc green intensity z-score
[12] = measured here: nuclear pErk red intensity z-score, stronger effect = higher value

Sequence of Voltage-gated potassium channel subunit beta-2 (Rattus norvegicus) (P62483 whole entry, looked up): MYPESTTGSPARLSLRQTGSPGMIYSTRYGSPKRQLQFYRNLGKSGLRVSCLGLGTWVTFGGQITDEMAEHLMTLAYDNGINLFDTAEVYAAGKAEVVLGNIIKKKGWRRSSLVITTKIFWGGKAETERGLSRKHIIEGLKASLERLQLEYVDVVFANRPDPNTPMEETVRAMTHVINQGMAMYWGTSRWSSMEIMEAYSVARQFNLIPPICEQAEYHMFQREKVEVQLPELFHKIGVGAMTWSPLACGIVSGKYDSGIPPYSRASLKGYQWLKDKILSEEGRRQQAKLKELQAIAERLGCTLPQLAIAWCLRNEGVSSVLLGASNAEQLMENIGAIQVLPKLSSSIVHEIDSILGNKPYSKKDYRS
Sequence of Dual specificity protein phosphatase 6 (Homo sapiens) (Q16828 whole entry, looked up): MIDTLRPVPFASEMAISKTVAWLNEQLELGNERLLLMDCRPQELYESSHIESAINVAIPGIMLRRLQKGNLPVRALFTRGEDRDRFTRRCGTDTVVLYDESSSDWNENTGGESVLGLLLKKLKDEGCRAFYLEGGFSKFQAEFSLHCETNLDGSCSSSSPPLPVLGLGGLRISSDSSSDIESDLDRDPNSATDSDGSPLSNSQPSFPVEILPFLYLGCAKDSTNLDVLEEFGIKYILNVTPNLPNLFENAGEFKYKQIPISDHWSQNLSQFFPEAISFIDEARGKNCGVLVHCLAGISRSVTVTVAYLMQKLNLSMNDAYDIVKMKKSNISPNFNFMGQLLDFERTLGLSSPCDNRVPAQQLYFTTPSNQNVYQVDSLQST
Sequence of Alpha-2C adrenergic receptor (Homo sapiens) (P18825 whole entry, looked up): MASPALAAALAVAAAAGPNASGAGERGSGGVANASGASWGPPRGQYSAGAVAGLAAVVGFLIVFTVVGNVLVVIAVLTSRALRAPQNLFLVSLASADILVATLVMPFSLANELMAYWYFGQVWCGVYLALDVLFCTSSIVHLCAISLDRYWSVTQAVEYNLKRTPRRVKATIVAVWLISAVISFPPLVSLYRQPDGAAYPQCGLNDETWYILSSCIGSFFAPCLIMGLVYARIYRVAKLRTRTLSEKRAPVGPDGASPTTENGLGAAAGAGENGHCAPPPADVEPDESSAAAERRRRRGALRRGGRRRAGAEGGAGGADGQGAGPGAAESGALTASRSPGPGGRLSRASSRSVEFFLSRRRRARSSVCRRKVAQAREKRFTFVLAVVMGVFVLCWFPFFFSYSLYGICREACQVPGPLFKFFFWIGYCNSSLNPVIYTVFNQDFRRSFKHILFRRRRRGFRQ

Row | SMILES | cell count [1] | inhibition [1] | inhibition [2] | nuclei count [2] [%] | z-score [3, 10] | z-score [3, 11] | z-score [3, 12] | inhibition [4] | fluorescence slope [5] | NADPH fluorescence slope [6] | slope [7] | outcome [8] | inhibition [9]
1 | COc1ccc(NC(=O)C2CSC3c4ccccc4C(=O)N23)cc1 (stereo unspecified) | 376 | 0.6% (inactive) | -32.1% (inactive) | 112 | -0.228 | 0.485 | -1.59 | -1.12% (inactive) | -0.355 (inactive) | 2.4e-05 (inactive) | 0.00604 (inactive) | inactive | 127% (active)
2 | Cc1nc2c(c(=O)n1CC1CCCO1)c1nc3ccccc3nc1n2Cc1ccc2c(c1)OCO2 (stereo unspecified) | 281 | -7.1% (inactive) | -128% (inactive) | 80.3 | 2.15 | -0.362 | -1.56 | -0.584% (inactive) | -0.42 (inactive) | -0.000106 (inactive) | 0.00645 (inactive) | inactive | 9.64% (inactive)
3 | COC(=O)Cn1cc(C(=O)OC)cc(Br)c1=O | 507 | -0.8% (inactive) | -135% (inactive) | 136 | 0.966 | 0.177 | 0.211 | -8.76% (inactive) | -0.539 (inactive) | -3.3e-05 (inactive) | 0.00509 (inactive) | inactive | -6.78% (inactive)
4 | CCc1ccc2c(c1)C(C)=CC(C)(C)N2 | 622 | -14.1% (inactive) | -3.3% (inactive) | 176 | -1.35 | -0.276 | 0.835 | -13.3% (inactive) | -0.431 (inactive) | -6.9e-05 (inactive) | 0.00542 (inactive) | inactive | 5.82% (inactive)
5 | COC(=O)C1C(=O)CC(C)(O)C(C(=O)OC)C1c1ccccc1F (stereo unspecified) | 586 | -1.8% (inactive) | -42.2% (inactive) | 178 | -1.74 | -0.438 | 1.61 | 7.83% (inactive) | -0.345 (inactive) | -3.4e-05 (inactive) | 0.00488 (inactive) | inactive | -7% (inactive)
6 | CC(C)NC(=O)N1CCOCCOCCN(C(=O)NC(C)C)CCOCCOCC1 | 513 | -16.8% (inactive) | -142% (inactive) | 144 | 2.53 | -2.34 | -0.54 | 13.9% (inactive) | -0.538 (inactive) | -6.1e-05 (inactive) | 0.00725 (inactive) | inactive | 11.9% (inactive)
7 | CCOCc1nc(N)[nH]c(=O)c1Cc1ccc(OC(C)C)cc1 | 350 | -14.1% (inactive) | -184% (inactive) | 133 | 0.756 | -0.664 | -2.13 | 17% (inactive) | -0.436 (inactive) | -2e-05 (inactive) | 0.00784 (inactive) | inactive | 23.2% (inactive)
8 | Fc1ccccc1/C=N/n1cnnc1 | 540 | -6.3% (inactive) | -60.4% (inactive) | 172 | 0.728 | -0.356 | 0.425 | 4.25% (inactive) | -0.297 (inactive) | -6.2e-06 (inactive) | 0.00552 (inactive) | inactive | 5.22% (inactive)
9 | COc1ccc(Cn2c(=O)c3c(nc(NCCO)n3C)n(C)c2=O)cc1 | 336 | -3.5% (inactive) | -129% (inactive) | 131 | -0.216 | 1.13 | 0.242 | -0.624% (inactive) | -0.369 (inactive) | 3.5e-05 (inactive) | 0.00827 (inactive) | inactive | -14.7% (inactive)
10 | c1csc(Cc2nn3c(-c4ccncc4)nnc3s2)c1 | 669 | -1.9% (inactive) | -17.9% (inactive) | 159 | 0.0409 | 0.511 | -0.101 | -6.06% (inactive) | -0.412 (inactive) | -0.000115 (inactive) | 0.00514 (inactive) | inactive | 8.13% (inactive)
11 | O=C(Nc1nc(NC(=O)c2ccco2)n(-c2ccccc2)n1)c1ccccc1 | 339 | -8.5% (inactive) | -1.3% (inactive) | 157 | 0.978 | -0.403 | -0.743 | -7.01% (inactive) | -0.452 (inactive) | -0.000125 (inactive) | 0.00175 (inactive) | inactive; toxic | 1.31% (inactive)
12 | COc1ccc(OC)c(C2/C(=C(/O)c3cnn(-c4ccccc4)c3C)C(=O)C(=O)N2CCN(C)C)c1 (stereo unspecified) | 452 | 1.9% (inactive) | 8.9% (inactive) | 86.9 | -1.51 | 0.604 | -0.829 | -1.75% (inactive) | -0.47 (inactive) | -9.5e-06 (inactive) | 0.00657 (inactive) | inactive | 12% (inactive)
13 | O=C(Nc1ccc2c(c1)OCO2)c1cc2n(n1)C(C(F)(F)F)CC(c1ccccc1)N2 (stereo unspecified) | 415 | -5.8% (inactive) | 33.8% (inactive) | 65.6 | -0.336 | 0.972 | -0.0303 | 7.48% (inactive) | -0.544 (inactive) | -7.9e-05 (inactive) | 0.00462 (inactive) | inactive | -16.3% (inactive)
14 | OCCNc1nc(-c2ccccc2)c2ccccc2n1 | 419 | -4.7% (inactive) | -153% (inactive) | 133 | -0.162 | 1.09 | -0.852 | -10.1% (inactive) | -0.341 (inactive) | -1.3e-05 (inactive) | 0.00672 (inactive) | inactive | -5.43% (inactive)
15 | CC(=O)Nc1cc2c(cc1Br)OCCO2 | 524 | -18.7% (inactive) | -80.8% (inactive) | 169 | -0.0183 | 1.62 | -0.826 | 16.1% (inactive) | -0.519 (inactive) | -3.4e-05 (inactive) | 0.00516 (inactive) | inactive | 33.1% (inactive)
16 | CC1(C)CC(=O)C(C=NCC(O)c2ccccc2)=C(O)C1 (stereo unspecified) | 461 | -12.7% (inactive) | -181% (inactive) | 204 | -1.15 | 1.23 | 0.572 | 4.37% (inactive) | -0.354 (inactive) | -1.9e-05 (inactive) | 0.00522 (inactive) | inactive | 14.3% (inactive)
17 | O=C1C(=O)N(CCN2CCOCC2)C(c2ccccn2)/C1=C(/O)c1ccc(F)cc1 (stereo unspecified) | 368 | -5.8% (inactive) | -3.3% (inactive) | 124 | -0.169 | 0.443 | -0.876 | 3.66% (inactive) | -0.392 (inactive) | -5.6e-05 (inactive) | 0.00569 (inactive) | inactive | 38.7% (inactive)
18 | COc1ccc(-c2c3c([nH]c(=S)c2C#N)CCC3)cc1 | 527 | -5.1% (inactive) | -113% (inactive) | 192 | -0.0351 | 1.87 | 0.16 | 2.46% (inactive) | -0.314 (inactive) | -4.4e-06 (inactive) | 0.00379 (inactive) | inactive | -1.44% (inactive)
19 | Clc1ccc(-c2nn3c(-c4cccc(Cl)c4)nnc3s2)cc1 | 603 | -0.1% (inactive) | -90.1% (inactive) | 150 | -0.779 | 0.764 | -0.704 | -2.47% (inactive) | -0.42 (inactive) | -9.2e-05 (inactive) | 0.00631 (inactive) | inactive | 33% (inactive)
20 | Cc1cccn2c(=O)c3cc(C#N)c(=N)n(Cc4ccncc4)c3nc12 | 604 | -18.3% (inactive) | -96.5% (inactive) | 165 | 0.463 | -1.24 | 0.303 | -4.27% (inactive) | -0.479 (inactive) | -4.2e-05 (inactive) | 0.00367 (inactive) | inactive | -9.33% (inactive)
21 | CCC1(C)Cc2c(sc3nc4n(c(=O)c23)CCS4)CO1 (stereo unspecified) | 596 | -14.8% (inactive) | -109% (inactive) | 182 | -1.93 | -0.473 | 1.15 | -6.86% (inactive) | -0.336 (inactive) | -1e-05 (inactive) | 0.00519 (inactive) | inactive | 5.08% (inactive)
22 | CCOc1cccc(-c2nnc3sc(-c4cc(OC)c(OC)c(OC)c4)nn23)c1 | 647 | -9.1% (inactive) | -15.9% (inactive) | 171 | 1.15 | 0.91 | -0.181 | -15% (inactive) | -0.39 (inactive) | -0.000117 (inactive) | 0.00923 (inactive) | inactive | 6.41% (inactive)
23 | CCOC(=O)CCc1c(C)c(C#N)c2[nH]c3ccccc3n2c1=O | 536 | -1.4% (inactive) | -8.6% (inactive) | 82.5 | -0.186 | -0.0675 | -0.0374 | 15.9% (inactive) | -0.617 (inactive) | -3.7e-05 (inactive) | 0.00416 (inactive) | active; weak signal in gallbladder and intestine | 18.4% (inactive)
24 | CN(C)CCCN1C(=O)C(O)=C(C(=O)c2cc3ccccc3o2)C1c1ccccc1 (stereo unspecified) | 454 | 2.5% (inactive) | -61.8% (inactive) | 132 | -0.256 | 0.437 | -0.536 | 6.04% (inactive) | -0.418 (inactive) | -5.3e-05 (inactive) | 0.00564 (inactive) | inactive | -3.04% (inactive)
25 | CC(C)Oc1ccc(C(=O)CCN2CCCCC2)cc1 | 457 | 6.5% (inactive) | -349% (inactive) | 163 | 0.309 | -0.269 | -0.0861 | -10.6% (inactive) | -0.258 (inactive) | 2.6e-05 (inactive) | 0.00524 (inactive) | inactive | 139% (active)
26 | N#Cc1c(N)sc(=S)c2c1CCCCC2 | 560 | -3.2% (inactive) | -130% (inactive) | 180 | -0.472 | -0.421 | 0.0305 | -0.608% (inactive) | -0.339 (inactive) | 2.8e-06 (inactive) | 0.00229 (inactive) | inactive | 6.84% (inactive)
27 | COCCNc1nc2c(c(=O)n(Cc3ccc(OC)cc3)c(=O)n2C)n1C | 357 | -17.8% (inactive) | -26.3% (inactive) | 128 | 0.697 | 0.778 | -0.00517 | 4.37% (inactive) | -0.32 (inactive) | 7.3e-06 (inactive) | 0.00535 (inactive) | inactive | 15.2% (inactive)
